From ChEMBL document CHEMBL1153965, “Inhibitors of hepatitis C virus NS3/4A: alpha-ketoamide based macrocyclic inhibitors” (Bioorg Med Chem Lett, 2009)

Experiments:
Hepatitis C virus [1] = assay: Antiviral activity against HCV replication infected in human HuH7 cells after 96 hrs by replicon assay in presence of 10% FCS; assay type: functional, organism-based, Hepacivirus hominis, Huh-7
Summary of the method: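 Compounds incubated with replicon cells at 37 °C for 96 h in medium containing 10% FCS, with inhibition of replication read out to give EC50.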

[2] = Inhibition of full length HCV NS3/4A protease by TRF assay; set-up: species or system Hepacivirus hominis
[3] = Cytotoxicity against human HuH7 cells; assay type: cell-based, Huh-7
[4] = Cmax in Wistar rat at 5 mg/kg, po; assay type: ADME, organism-based; set-up: dose 5 mg/kg, route oral; details: in vivo
Summary of the method: (§1)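 Male Wistar rats dosed orally at 5 mg/kg in PEG 400 vehicle, with plasma exposure measured. Values are geometric means from 3 animals.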

[5] = AUC (0 to infinity) in Wistar rat plasma at 5 mg/kg, po; assay type: ADME, organism-based; set-up: time infinity, dose 5 mg/kg, route oral; summary of the method: as §1
[6] = Drug level in Wistar rat liver at 5 mg/kg, po after 4 hrs; assay type: ADME, organism-based; set-up: dose 5 mg/kg, route oral; details: read-out: Drug uptake
Hepatitis C virus [7] = assay: Antiviral activity against HCV replication infected in human HuH7 cells after 72 hrs by replicon assay in presence of 5% FCS; details: Huh-7, 72 h
[8] = Oral bioavailability in Wistar rat at 5 mg/kg; assay type: ADME, organism-based; details: in vivo
Hepatitis C virus [9] = assay: Antiviral activity against HCV replication infected in human HuH7 cells after 48 hrs by replicon assay in presence of 2% FCS; details: Huh-7, 48 h

Row | EC50 (Hepatitis C virus [1]; Hepatitis C virus, Huh-7, 96 h) | Ki [2] | Cmax [4] | AUC(0-inf) [5] | concentration at 4 h [6] | EC50 (Hepatitis C virus [1]; huh-7) | EC50 (Hepatitis C virus [7]) | bioavailability [8] | EC50 (Hepatitis C virus [9]) | SMILES | CC50 [3]
1 | 1320 nM | 242 nM |  |  |  |  |  |  |  | CCC[C@H](NC(=O)[C@@H]1C[C@@H]2CN1C(=O)[C@H](C(C)(C)C)NC(=O)OCCCCCCc1cccc3c1CN(C3)C(=O)O2)C(=O)C(=O)NCc1ccccc1 | > 50000 nM
2 | 940 nM | 140 nM |  |  |  |  |  |  |  | CCC[C@H](NC(=O)[C@@H]1C[C@@H]2CN1C(=O)[C@H](C(C)(C)C)NC(=O)OCCCCCCc1cccc3c1CN(C3)C(=O)O2)C(=O)C(=O)NC1CCC1 | > 50000 nM
3 | > 500 nM | 140 nM |  |  |  |  |  |  |  | CCC[C@H](NC(=O)[C@@H]1C[C@@H]2CN1C(=O)[C@H](C(C)(C)C)NC(=O)OCCCCCCc1cccc3c1CN(C3)C(=O)O2)C(=O)C(=O)NC(C)c1ccccc1 (stereo not given in full) | > 50000 nM
4 | 550 nM | 71 nM | 160 nM | 0.58 µM·h | 480 nM |  |  |  |  | C=CCNC(=O)C(=O)[C@H](CCC)NC(=O)[C@@H]1C[C@@H]2CN1C(=O)[C@H](C(C)(C)C)NC(=O)OCCCCCCc1cccc3c1CN(C3)C(=O)O2 | > 50000 nM
5 | 790 nM | 176 nM |  |  |  |  |  |  |  | CCC[C@H](NC(=O)[C@@H]1C[C@@H]2CN1C(=O)[C@H](C(C)(C)C)NC(=O)OCCCCCCc1cccc3c1CN(C3)C(=O)O2)C(=O)C(=O)NCc1ccccn1 | > 50000 nM
6 | 520 nM | 66 nM |  |  |  |  |  |  |  | CCC[C@H](NC(=O)[C@@H]1C[C@@H]2CN1C(=O)[C@H](C(C)(C)C)NC(=O)OCCCCCCc1cccc3c1CN(C3)C(=O)O2)C(=O)C(=O)NC(C)CC (stereo not given in full) | > 50000 nM

The next lines start with the molecule.

Row | SMILES | EC50 (Hepatitis C virus [1]; Hepatitis C virus, Huh-7, 96 h) | Ki [2] | Cmax [4] | AUC(0-inf) [5] | concentration at 4 h [6] | EC50 (Hepatitis C virus [1]; huh-7) | EC50 (Hepatitis C virus [7]) | bioavailability [8] | EC50 (Hepatitis C virus [9]) | CC50 [3]
7 | CCC[C@H](NC(=O)[C@@H]1C[C@@H]2CN1C(=O)[C@H](C(C)(C)C)NC(=O)OCCCCCc1cccc3c1CN(C3)C(=O)O2)C(=O)C(=O)NC1CC1 | 600 nM | 83 nM |  |  |  |  |  |  |  | > 50000 nM
8 | CCC[C@H](NC(=O)[C@@H]1C[C@@H]2CN1C(=O)[C@H](C(C)(C)C)NC(=O)OCCCCCCc1cccc3c1CN(C3)C(=O)O2)C(=O)C(=O)NC1CCCC1 | 1050 nM | 78 nM |  |  |  |  |  |  |  | > 50000 nM
9 | CCC(C)NC(=O)C(=O)C(CC(F)F)NC(=O)[C@@H]1C[C@@H]2CN1C(=O)[C@H](C(C)(C)C)NC(=O)OCCCCCCc1cccc3c1CN(C3)C(=O)O2 (single isomer, unassigned; diastereomer 1) | > 12500 nM | 2400 nM |  |  |  |  |  |  |  | > 50000 nM
10 | CCC(C)NC(=O)C(=O)C(CC(F)F)NC(=O)[C@@H]1C[C@@H]2CN1C(=O)[C@H](C(C)(C)C)NC(=O)OCCCCCCc1cccc3c1CN(C3)C(=O)O2 (single isomer, unassigned; diastereomer 2) |  | > 2900 nM |  |  |  | > 6250 nM |  |  |  | 
11 | CC(C)(C)NC(=O)N[C@H](C(=O)N1C[C@H]2[C@@H]([C@H]1C(=O)NC(CC1CCC1)C(=O)C(N)=O)C2(C)C)C(C)(C)C (stereo not given in full) [BOCEPREVIR] |  | 35 nM | 130 nM | 0.21 µM·h |  |  | 200 nM | 3.5% |  | > 50000 nM
12 | CCC[C@H](NC(=O)[C@@H]1[C@H]2CCC[C@H]2CN1C(=O)[C@@H](NC(=O)[C@@H](NC(=O)c1cnccn1)C1CCCCC1)C(C)(C)C)C(=O)C(=O)NC1CC1 [TELAPREVIR] | 1600 nM | 110 nM |  | 1.54 µM·h | 810 nM |  |  | 34.8% | 354 nM | > 50000 nM
